Tests used:
[1] = Cytotoxicity against human RCC4 cells after 4 days by XTT assay; format: functional, cell-based; details: RCC4, 96 h
Summary of the method: (§1)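 RCC4 (VHL-null) and RCC4/VHL (VHL reintroduced) cells kept in DMEM plus 10% FCS. After 4 d, media removed; XTT (0.3 mg/mL) with N-methyl dibenzopyrazine methyl sulfate in phenol red-free media added, 1–2 h at 37 °C. IC50 = concentration giving 50% growth inhibition.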

[2] = Cytotoxicity against human RCC4/VHL cells after 4 days by XTT assay; format: functional, cell-based; details: 96 h; summary of the method: as §1
[3] = Selectivity ratio of IC50 for human RCC4/VHL cells to IC50 for human RCC4 cells; format: functional
Summary of the method: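 IC50 values from 4-day XTT growth inhibition in RCC4/VHL and parental RCC4 cells (serial dilution from 40 µM top, triplicate); ratio taken as RCC4/VHL IC50 over RCC4 IC50.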

**Q.** With `CC(C)(C)c1ccc(S(=O)(=O)NCc2ccc(C(=O)Nc3cccnc3)cc2)cc1` as the compound, how does the IC50 [1] read?
**A.** The IC50 was 0.16 µM.

**Q.** What about the IC50 [2] of the same compound?
**A.** The IC50 was over 40 µM.

**Q.** What about the “Ratio IC50” value [3] of the same compound?
**A.** The value was over 250.

**Q.** For `Cc1cccc(Nc2nc(-c3ccnc(-c4cn(CCCCCCN)nn4)c3)cs2)c1.O=C(O)C(F)(F)F`, which IC50 [1] is on record?
**A.** Its IC50 is 1.7 µM.

**Q.** What about the IC50 [2] of the same compound?
**A.** The IC50 was 2.6 µM.

**Q.** And the “Ratio IC50” value [3]?
**A.** The value was 1.5.

**Q.** For `Cc1cccc(Nc2nc(-c3ccnc(-c4cn(CCOCCOCCOCCOCCOCCOCCN)nn4)c3)cs2)c1`, which IC50 [1] is on record?
**A.** Its IC50 is over 40 µM.

**Q.** What about the IC50 [2] of the same compound?
**A.** Its IC50 is over 40 µM.

**Q.** Which results are given for `CCN(c1cccc(C)c1)c1nc(-c2ccnc(-c3cn(CCOCCOCCOCCOCCOCCOCCN)nn3)c2)cs1`?
**A.** IC50 [1]: > 40 µM; IC50 [2]: > 40 µM

**Q.** What does the source list for `Cc1cccc(Nc2nc(-c3ccncc3-c3cn(CCOCCOCCOCCOCCOCCOCCN)nn3)cs2)c1.O=C(O)C(F)(F)F`?
**A.** IC50 [1]: 2.9 µM; IC50 [2]: 3.9 µM; Ratio IC50 [3]: 1.3

**Q.** With `CCN(c1cccc(C)c1)c1nc(-c2ccncc2-c2cn(CCOCCOCCOCCOCCOCCOCCN)nn2)cs1` as the compound, how does the IC50 [1] read?
**A.** Its IC50 is over 40 µM.

**Q.** And the IC50 [2]?
**A.** The IC50 was over 40 µM.

**Q.** Which IC50 [1] does the source give for `NCCOCCOCCOCCOCCOCCOCC#Cc1ccc(S(=O)(=O)NCc2ccc(C(=O)Nc3cccnc3)cc2)cc1` here?
**A.** The IC50 was 5.8 µM.

**Q.** What about the IC50 [2] of the same compound?
**A.** The IC50 was over 40 µM.

**Q.** What about the “Ratio IC50” value [3] of the same compound?
**A.** The value was over 7.

**Q.** What does the source list for `NCCOCCOCCOCCOCCOCCOCCCc1ccc(S(=O)(=O)NCc2ccc(C(=O)Nc3cccnc3)cc2)cc1`?
**A.** IC50 [1]: 7.9 µM; IC50 [2]: > 40 µM; Ratio IC50 [3]: >5

**Q.** For `NCCOCCOCCOCCOCCOCCOCCCc1ccc(S(=O)(=O)NCc2ccc(C(=O)Nc3ccccc3)cc2)cc1`, which IC50 [1] is on record?
**A.** The IC50 was over 40 µM.

**Q.** What about the IC50 [2] of the same compound?
**A.** Its IC50 is over 40 µM.

**Q.** What does the source list for `Cc1cccc(S(=O)(=O)NCc2ccc(C(=O)Nc3cccnc3)cc2)c1`?
**A.** IC50 [1]: < 1 µM; Ratio IC50 [3]: > 100

**Q.** Which IC50 [1] does the source give for `Cn1ccc(-c2cccc(S(=O)(=O)NCc3ccc(C(=O)Nc4cccnc4)cc3)c2)n1` here?
**A.** Its IC50 is under 1 µM.

**Q.** And the “Ratio IC50” value [3]?
**A.** The value was over 100.

**Q.** Which results are given for `COc1ccc(S(=O)(=O)NCc2ccc(C(=O)Nc3cccnc3)cc2)cc1OC`?
**A.** IC50 [1]: < 1 µM; Ratio IC50 [3]: >100

**Q.** Which results are given for `CN1CCN(c2ccc(S(=O)(=O)NCc3ccc(C(=O)Nc4cccnc4)cc3)cc2)CC1`?
**A.** IC50 [1]: < 1 µM; Ratio IC50 [3]: >100

**Q.** For `Cl.O=C(Nc1cccnc1)c1ccc(CNS(=O)(=O)c2ccc(CN3CCOCC3)cc2)cc1`, which IC50 [1] is on record?
**A.** The IC50 was under 1 µM.

**Q.** And the “Ratio IC50” value [3]?
**A.** The value was over 100.

**Q.** Which IC50 [1] does the source give for `CN1CCN(Cc2ccc(S(=O)(=O)NCc3ccc(C(=O)Nc4cccnc4)cc3)cc2)CC1` here?
**A.** Its IC50 is under 1 µM.

**Q.** And the “Ratio IC50” value [3]?
**A.** Its value is over 100.

**Q.** What does the source list for `Cc1cccc(Nc2nc(-c3ccncc3)cs2)c1`?
**A.** IC50 [1]: 2.1 µM; IC50 [2]: 40 µM; Ratio IC50 [3]: 19

Source: ChEMBL document CHEMBL3102767, “Identifying novel targets in renal cell carcinoma: design and synthesis of affinity chromatography reagents” (Bioorg Med Chem, 2014)
